Results collected from several papers.
Compare with care: the assays were run in different laboratories. pIC50: −log10 of the molar value.
Effect on: cell growth or viability

Structure (SMILES)	cell line	assay	setting	pIC50
O=C1CCC(N2C(=O)c3cccc4c(Cc5cnn(C6CCNCC6)c5)ccc2c34)C(=O)N1 (stereo not shown)	NCI-H929	–	–	9.80
Cc1cccc(N=C2C(=O)N(Cc3ccccc3)c3ccccc32)c1	HCT-116	MTT	48 h	5.57
CN1CCC(NC2CCc3[nH]c4c(C(N)=O)ccc(-c5ccccc5Cl)c4c3C2)CC1 (stereo not shown)	DOHH-2	–	96 h	7.61
O=C(NO)c1ccc(Cn2cnc3c(Nc4ccc(Cl)cc4)ncnc32)cc1	Raji	MTT	72 h	6.44
Cc1nc(Nc2ncc(C(=O)Nc3c(C)cccc3Cl)s2)cc(N2CC[C@H](O)C2)n1	JVM13	ATP luminescence	72 h	< 5.00
O=C1CCC(N2Cc3c(OCc4ccc(CN5CCNCC5)cc4)cccc3C2=O)C(=O)N1 (stereo not shown)	NCI-H929	–	–	7.69
COc1cccc(NC(=O)Nc2nc3cc(-c4ccc5ncn(CCN6CCOCC6)c(=O)c5c4)ccc3s2)c1	PC-9	MTT	72 h	< 4.70
Nc1cccc2c1CN(C1CCC(=O)NC1=O)C2=O (stereo not shown)	NCI-H929	–	–	< 7.30
O=C(NO)c1ccc(Cn2cnc3c(Nc4cccc([N+](=O)[O-])c4)ncnc32)cc1	Raji	MTT	72 h	6.52
CCNC(=O)Nc1nc2cc(-c3ccc4ncn(Cc5ccccc5)c(=O)c4c3)ccc2s1	PC-9	MTT	72 h	< 4.70
COc1ccc(Nc2ncnc3c2ncn3Cc2ccc(C(=O)NO)cc2)cc1	Raji	MTT	72 h	6.37
CC(C)(O)C(=O)N1CCC(n2cc(Cc3ccc4c5c(cccc35)C(=O)N4C3CCC(=O)NC3=O)cn2)CC1 (stereo not shown)	NCI-H929	–	–	9.72
COc1cc(C2C3=C(COC3=O)N(CCO)c3cc4c(cc32)CCC4)cc(OC)c1OC (stereo not shown)	EMT6	ATP luminescence	48 h	6.74
COc1cc(C2C3=C(Nc4nc(SC)[nH]c(=O)c42)c2ccccc2C3=O)ccc1O (stereo not shown)	SK-OV-3	MTT	72 h	< 3.00
COc1cccc(NC(=O)Nc2nc3cc(-c4ccc5ncn(CCC6CCCCC6)c(=O)c5c4)ccc3s2)c1	PC-9	MTT	72 h	< 4.70
Nc1ccccc1NC(=O)c1ccc(Cn2cnc3c(Nc4ccc(Br)cc4F)ncnc32)cc1	Raji	MTT	72 h	6.92
CN(C)CCn1cnc2ccc(-c3ccc4sc(NC(=O)Nc5ccc(F)cc5)nc4c3)cc2c1=O	PC-9	MTT	72 h	5.31
O=C1CCC(N2C(=O)c3cccc4c(Cc5cnn(C6CCN(C(=O)C7(O)CC7)CC6)c5)ccc2c34)C(=O)N1 (stereo not shown)	NCI-H929	–	–	10.05
O=C(Nc1nc2cc(-c3ccc4ncn(Cc5ccccc5)c(=O)c4c3)ccc2s1)NC1CCCCC1	PC-9	MTT	72 h	< 4.70
O=C1CCC(N2C(=O)c3cccc4c(Cc5ccc(CN6CCNCC6)cc5)ccc2c34)C(=O)N1 (stereo not shown)	NCI-H929	–	–	9.14
O=C1C(=Nc2ccccc2Br)c2ccccc2N1Cc1ccccc1	HCT-116	MTT	48 h	5.96
COc1cccc(NC(=O)Nc2nc3cc(-c4ccc5ncn(CC(=O)N6CCOCC6)c(=O)c5c4)ccc3s2)c1	PC-9	MTT	72 h	< 4.70
